Measured values from ChEMBL document CHEMBL1129566 (J Med Chem, 1996).
In brackets after ≈: the same amount, converted by molar mass.

How the values were obtained:
[1] = target: T1, Beta-lactamase SHV-1 (Escherichia coli) (UniProt P0AD63); assay: Rate of hydrolysis in 0.1 M sodium phosphate buffer at pH=7.0 by Beta lactamase (SHV-2)
T1 sequence (whole entry): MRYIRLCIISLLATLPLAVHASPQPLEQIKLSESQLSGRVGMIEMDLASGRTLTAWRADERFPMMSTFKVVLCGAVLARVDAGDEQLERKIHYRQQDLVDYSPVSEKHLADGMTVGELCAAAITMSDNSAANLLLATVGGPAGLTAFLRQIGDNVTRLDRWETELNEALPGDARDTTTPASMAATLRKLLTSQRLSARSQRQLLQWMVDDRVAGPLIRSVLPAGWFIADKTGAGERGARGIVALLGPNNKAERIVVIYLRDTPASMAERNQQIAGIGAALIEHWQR
Procedure, shortened: (§1)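 β-Lactamases purified to homogeneity; hydrolysis rate of the cephalosporin substrate measured in 0.1 M sodium phosphate buffer, pH 7.0, by standard methods.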

[2] = target: Beta-lactamase TEM (Escherichia coli) (UniProt P62593); assay: Rate of hydrolysis in 0.1 M sodium phosphate buffer at pH=7.0 by Beta lactamase (TEM-3); procedure, shortened: as §1
[3] = target: Beta-lactamase TEM (Escherichia coli) (UniProt P62593); assay: Rate of hydrolysis in 0.1 M sodium phosphate buffer at pH=7.0 by Beta lactamase (TEM-4); procedure, shortened: as §1
[4] = target: Beta-lactamase (Bacillus licheniformis) (UniProt P00808); assay: Rate of hydrolysis in 0.1 M sodium phosphate buffer at pH=7.0 by Beta lactamase (B.l icheniformis 749/C); procedure, shortened: as §1
[5] = system: Citrobacter freundii; assay: In vitro minimum inhibitory concentration required to produce antibacterial activity against Citrobacter freundii 902; assay type: functional
Procedure, shortened: (§2)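 Two-fold agar dilution on Mueller-Hinton agar. Overnight broth cultures diluted in fresh broth to […]; 10⁴ CFU/spot applied by inoculating apparatus onto plates with graded drug concentrations. Incubated 18 h at 37 °C; MIC taken as the lowest concentration giving complete growth inhibition.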

[6] = system: Escherichia coli; assay: In vitro minimum inhibitory concentration required to produce antibacterial activity against Escherichia coli 25922; assay type: functional; procedure, shortened: as §2
[7] = system: Enterococcus faecalis; assay: In vitro minimum inhibitory concentration required to produce antibacterial activity against Enterococcus faecalis ATCC 29212; assay type: functional; procedure, shortened: as §2
[8] = system: Escherichia coli; assay: Inhibitory concentration against purified penicillin-binding protein(PBP) 1bgamma of Escherichia coli; assay type: functional
Procedure, shortened: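 PBP purified to homogeneity. IC50 from competition with dansyl-penicillin or a coumarin analogue; protein-bound fluorescence recovered by TCA precipitation and glass-fibre filtration, then read by fluorimetry after drying.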

[9] = system: Enterococcus durans; assay: Inhibitory concentration against purified beta-Lactam resistant PBP5 from Enterococcus durans; assay type: functional
Procedure, shortened: (§3)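 PBPs purified to homogeneity. IC50 measured by competition with fluorescent dansyl-penicillin or a coumarin analogue probe. Protein-bound fluorescence determined after TCA precipitation, filtration on glass fibre filters and drying, read on a fluorimeter.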

[10] = system: Enterobacter cloacae; assay: In vitro minimum inhibitory concentration required to produce antibacterial activity against Enterobacter cloacae 908SSI; assay type: functional; procedure, shortened: as §2
[11] = system: Pseudomonas aeruginosa; assay: (§4) In vitro minimum inhibitory concentration required to produce antibacterial activity against Pseudomonas aeruginosa ATCC 27853; assay type: functional
Procedure, shortened: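 Two-fold agar dilution on Mueller-Hinton agar. Overnight broth cultures diluted in fresh broth, inoculum 10⁴ CFU/spot applied by inoculating apparatus to plates with graded drug concentrations. Plates incubated 18 h at 37 °C. MIC taken as lowest concentration completely inhibiting growth.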

[12] = system: Streptococcus pneumoniae; assay: Inhibitory concentration against purified PBP2x from Streptococcus pneumoniae; assay type: functional; procedure, shortened: as §3
[13] = system: Streptococcus pneumoniae; assay: Inhibitory concentration against purified cephalosporin-resistant PBP2x.505 from Streptococcus pneumoniae; assay type: functional; procedure, shortened: as §3
[14] = system: Streptococcus pneumoniae; assay: Inhibitory concentration against purified cephalosporin-resistant PBP2x.604 from Streptococcus pneumoniae; assay type: functional; procedure, shortened: as §3
[15] = system: Staphylococcus aureus; assay: In vitro minimum inhibitory concentration required to produce antibacterial activity against Staphylococcus aureus 743 MRSA; assay type: functional; procedure, shortened: as §2
[16] = system: Staphylococcus aureus; assay: In vitro minimum inhibitory concentration required to produce antibacterial activity against Staphylococcus aureus 887MSSA; assay type: functional; procedure, shortened: as §2
[17] = system: Staphylococcus epidermidis; assay: Inhibitory concentration against purified beta-Lactam-resistant PBP2 from Staphylococcus epidermidis; assay type: functional; procedure, shortened: as §3
[18] = system: Streptococcus pneumoniae; assay: In vitro minimum inhibitory concentration required to produce antibacterial activity against Streptococcus pneumoniae 1/37(pen r); assay type: functional; procedure, shortened: as §2
[19] = system: Streptococcus pneumoniae; assay: Minimum inhibitory concentration for antibacterial activity against Streptococcus pneumoniae Q19 (pen s); assay type: functional; procedure, shortened: as §2
[20] = target: T1, Beta-lactamase SHV-1 (Escherichia coli); assay: Rate of hydrolysis in 0.1 M sodium phosphate buffer at pH=7.0 by Beta lactamase (SHV-4); procedure, shortened: as §1
[21] = target: Beta-lactamase (Bacillus licheniformis) (UniProt P00808); assay: Rate of hydrolysis in 0.1 M sodium phosphate buffer at pH=7.0 by Beta lactamase (Bacillus licheniformis 749/C); procedure, shortened: as §1
[22] = system: Pseudomonas aeruginosa; assay: as §4; assay type: functional; procedure, shortened: as §2; remark: listed apart in the source
[23] = target: Beta-lactamase (Proteus vulgaris) (UniProt P52664); assay: Rate of hydrolysis in 0.1 M sodium phosphate buffer at pH=7.0 by Beta lactamase (Proteus vulgaris 1028)
Chain of Beta-lactamase (Proteus vulgaris) (P52664 whole entry, looked up): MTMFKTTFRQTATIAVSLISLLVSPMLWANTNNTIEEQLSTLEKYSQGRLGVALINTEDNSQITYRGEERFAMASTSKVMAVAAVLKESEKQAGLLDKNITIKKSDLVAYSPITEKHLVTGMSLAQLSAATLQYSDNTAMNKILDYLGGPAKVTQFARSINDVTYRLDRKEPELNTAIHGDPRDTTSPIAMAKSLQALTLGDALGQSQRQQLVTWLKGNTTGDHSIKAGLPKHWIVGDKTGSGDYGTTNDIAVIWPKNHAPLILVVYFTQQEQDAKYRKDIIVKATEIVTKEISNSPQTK

Chain of Beta-lactamase TEM (Escherichia coli) (P62593 whole entry): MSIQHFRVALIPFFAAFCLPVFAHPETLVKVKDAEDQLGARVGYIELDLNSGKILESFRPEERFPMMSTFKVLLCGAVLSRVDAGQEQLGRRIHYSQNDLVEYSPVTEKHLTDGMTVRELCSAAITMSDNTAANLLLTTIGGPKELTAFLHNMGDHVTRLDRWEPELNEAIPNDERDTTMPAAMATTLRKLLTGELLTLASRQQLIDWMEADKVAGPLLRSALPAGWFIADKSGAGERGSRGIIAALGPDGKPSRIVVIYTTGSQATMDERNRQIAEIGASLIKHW
Chain of Beta-lactamase (Bacillus licheniformis) (P00808 whole entry): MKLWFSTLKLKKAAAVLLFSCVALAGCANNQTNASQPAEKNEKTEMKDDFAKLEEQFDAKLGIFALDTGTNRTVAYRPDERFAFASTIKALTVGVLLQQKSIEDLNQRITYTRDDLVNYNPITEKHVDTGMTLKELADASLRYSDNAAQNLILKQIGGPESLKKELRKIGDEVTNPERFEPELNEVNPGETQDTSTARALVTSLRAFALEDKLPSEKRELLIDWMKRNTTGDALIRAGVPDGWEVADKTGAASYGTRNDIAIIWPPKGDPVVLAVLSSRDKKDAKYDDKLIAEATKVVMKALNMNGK

SMILES | MIC [5] [µg/mL] | MIC [6] [µg/mL] | MIC [7] [µg/mL] | IC50 [8] [µM] | IC50 [9] [µM] | MIC [10] [µg/mL] | IC50 [12] [µM] | IC50 [13] [µM] | IC50 [14] [µM] | MIC [15] [µg/mL] | MIC [16] [µg/mL] | IC50 [17] [µM] | MIC [18] [µg/mL] | MIC [19] [µg/mL] | MIC [22] [µg/mL] | other results
CO/N=C(\C(=O)N[C@@H]1C(=O)N2C(C(=O)O)=C(CSc3nc(=O)c(O)nn3C)CS[C@H]12)c1csc(N)n1 [CEFTRIAXONE] | 0.25 (≈ 0.451 µM) | ≤ 0.06 | > 32 | 0.29 | > 500 | 0.5 (≈ 0.902 µM) | 0.5 | 2.5 | 5.5 | > 32 | 4 (≈ 7.21 µM) | 960 | 2 (≈ 3.61 µM) | ≤ 0.06 |  | Activity (M min-1 (M of enzyme)-1) [1]: 2310; Activity (M min-1 (M of enzyme)-1) [2]: 79; Activity (M min-1 (M of enzyme)-1) [3]: 643; Activity (M min-1 (M of enzyme)-1) [4]: 1890; MIC [11]: 16 µg/mL (≈ 28.9 µM); Activity (M min-1 (M of enzyme)-1) ([20]; Proteus vulgaris): 3340
C[C@@H](O)[C@H]1C(=O)N2C(C(=O)O)=C(SCCNC=N)C[C@H]12 [IMIPENEM ANHYDROUS] |  |  |  | 0.01 | > 1000 |  | 0.5 | 0.5 | 5.3 |  |  | > 1000 |  |  |  | 
CC(C)(O/N=C(\C(=O)N[C@@H]1C(=O)N2C(C(=O)[O-])=C(C[n+]3ccccc3)CS[C@H]12)c1csc(N)n1)C(=O)O [CEFTAZIDIME] | 0.5 (≈ 0.915 µM) | 0.25 (≈ 0.457 µM) | > 32 |  |  | 1 (≈ 1.83 µM) |  |  |  | > 32 | 8 (≈ 14.6 µM) |  | 16 (≈ 29.3 µM) | 0.25 (≈ 0.457 µM) |  | MIC [11]: 1 µg/mL (≈ 1.83 µM)
Nc1nc(/C(=N/O)C(=O)N[C@@H]2C(=O)N3C(C(=O)O)=C(/C=C4\CCN(CC(F)(F)F)C4=O)CS[C@H]23)cs1 [RO 25-6833] | 0.25 (≈ 0.457 µM) | ≤ 0.06 | 1 (≈ 1.83 µM) | 30 | 8 | 0.5 (≈ 0.915 µM) | 0.3 | 0.36 | 0.87 | 8 (≈ 14.6 µM) | 1 (≈ 1.83 µM) | 25 | 1 (≈ 1.83 µM) | 0.06 (≈ 0.11 µM) | 16 (≈ 29.3 µM) | Activity (M min-1 (M of enzyme)-1) [1]: 1580; Activity (M min-1 (M of enzyme)-1) [2]: 14; Activity (M min-1 (M of enzyme)-1) [3]: 305; Activity (M min-1 (M of enzyme)-1) [21]: 906; Activity (M min-1 (M of enzyme)-1) [20]: 1390; Activity (M min-1 (M of enzyme)-1) [23]: 461
Nc1nc(/C(=N/O)C(=O)N[C@@H]2C(=O)N3C(C(=O)O)=C(/C=C4\CCN(CC(=O)O)C4=O)CS[C@H]23)cs1 | 2 (≈ 3.83 µM) | 0.12 (≈ 0.23 µM) | 8 (≈ 15.3 µM) |  |  | 8 (≈ 15.3 µM) |  |  |  | > 32 | 16 (≈ 30.6 µM) |  | 2 (≈ 3.83 µM) | 0.12 (≈ 0.23 µM) | > 32 | 
C=CCO/N=C(\C(=O)N[C@@H]1C(=O)N2C(C(=O)O)=C(/C=C3\CCN(CC(F)(F)F)C3=O)CS[C@H]12)c1csc(N)n1 | 2 (≈ 3.41 µM) | 1 (≈ 1.7 µM) | 32 (≈ 54.6 µM) |  |  | 4 (≈ 6.82 µM) |  |  |  | 4 (≈ 6.82 µM) | 4 (≈ 6.82 µM) |  | 0.5 (≈ 0.852 µM) | ≤ 0.06 | 8 (≈ 13.6 µM) | 
Nc1nc(/C(=N/O)C(=O)N[C@@H]2C(=O)N3C(C(=O)O)=C(/C=C4\CCN(C5CC5)C4=O)CS[C@H]23)cs1 | 0.12 (≈ 0.238 µM) | ≤ 0.06 | 1 (≈ 1.98 µM) |  |  | 0.12 (≈ 0.238 µM) |  |  |  | 8 (≈ 15.9 µM) | 1 (≈ 1.98 µM) |  | 2 (≈ 3.96 µM) | 0.03 (≈ 0.0595 µM) | 8 (≈ 15.9 µM) | 
CO/N=C(\C(=O)N[C@@H]1C(=O)N2C(C(=O)O)=C(/C=C3\CCN(CC(F)(F)F)C3=O)CS[C@H]12)c1csc(N)n1 | 0.25 (≈ 0.446 µM) | 0.25 (≈ 0.446 µM) | > 32 |  |  | 1 (≈ 1.78 µM) |  |  |  | 8 (≈ 14.3 µM) | 8 (≈ 14.3 µM) |  | 0.5 (≈ 0.892 µM) | ≤ 0.03 | 8 (≈ 14.3 µM) | 
Nc1nc(/C(=N/OCCF)C(=O)N[C@@H]2C(=O)N3C(C(=O)O)=C(/C=C4\CCN(CC(F)(F)F)C4=O)CS[C@H]23)cs1 | 1 (≈ 1.69 µM) | 0.5 (≈ 0.844 µM) | 32 (≈ 54 µM) |  |  | 2 (≈ 3.38 µM) |  |  |  | 16 (≈ 27 µM) | 4 (≈ 6.75 µM) |  | 1 (≈ 1.69 µM) | ≤ 0.06 | 8 (≈ 13.5 µM) | 
COc1cccc(CN2CC/C(=C\C3=C(C(=O)O)N4C(=O)[C@@H](NC(=O)/C(=N\O)c5csc(N)n5)[C@H]4SC3)C2=O)c1 | 2 (≈ 3.42 µM) | 2 (≈ 3.42 µM) | 1 (≈ 1.71 µM) |  |  | 4 (≈ 6.84 µM) |  |  |  | 8 (≈ 13.7 µM) | 1 (≈ 1.71 µM) |  | 1 (≈ 1.71 µM) | ≤ 0.06 | > 32 | 
